Tests used:
Rattus norvegicus = test: Antagonism of scopolamine-induced passive avoidance in Wistar rat assessed as latency of visiting dark box measured for 5 mins at 1 mg/kg, po dosed 30 mins after scopolamine challenge and measured 1 hr post dose; format: functional
How it was run: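 Rats, 10 per compound. Scopolamine 1 mg/kg ip given 30 min before the test compound (1 mg/kg oral). One hour after dosing, rats placed in the illuminated compartment with the door closed for 30 s habituation. Door then opens automatically and latency to enter the dark box is timed over 5 min. Antagonism (%) is scaled against the latency difference between no-scopolamine and scopolamine-only groups, taken as 100%.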

Homo sapiens [1] = organism: Homo sapiens; test: Selectivity index, ratio of IC50 for human recombinant BuChE to IC50 for human recombinant AChE
Cholinesterase = Cholinesterase (Homo sapiens, UniProt P06276); test: Inhibition of human recombinant BuChE using butyrylthiocholine iodide substrate incubated for 15 mins by spectrophotometry based Ellman's method
Acetylcholinesterase = Acetylcholinesterase (Homo sapiens, UniProt P22303); test: Inhibition of human recombinant AChE using acetylthiocholine iodide substrate incubated for 15 mins by spectrophotometry based Ellman's method
Homo sapiens [2] = organism: Homo sapiens; test: Selectivity index, ratio of IC50 for human recombinant AChE to IC50 for human recombinant BuChE
How it was run: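 Modified Ellman assay in Tris-HCl pH 8.0 with DTNB (0.34 mM final). Human recombinant AChE (0.4 U/mL solution) with acetylthiocholine iodide; human recombinant BuChE (1.6 U/mL solution) with butyrylthiocholine iodide (1.5 mM final). 15 min at 27 °C, read at 412 nm against enzyme-free blank and inhibitor-free control, in triplicate. IC50s fitted by sigmoidal Hill slope; ratio of the two IC50s.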

Sequence of Cholinesterase (P06276 whole entry): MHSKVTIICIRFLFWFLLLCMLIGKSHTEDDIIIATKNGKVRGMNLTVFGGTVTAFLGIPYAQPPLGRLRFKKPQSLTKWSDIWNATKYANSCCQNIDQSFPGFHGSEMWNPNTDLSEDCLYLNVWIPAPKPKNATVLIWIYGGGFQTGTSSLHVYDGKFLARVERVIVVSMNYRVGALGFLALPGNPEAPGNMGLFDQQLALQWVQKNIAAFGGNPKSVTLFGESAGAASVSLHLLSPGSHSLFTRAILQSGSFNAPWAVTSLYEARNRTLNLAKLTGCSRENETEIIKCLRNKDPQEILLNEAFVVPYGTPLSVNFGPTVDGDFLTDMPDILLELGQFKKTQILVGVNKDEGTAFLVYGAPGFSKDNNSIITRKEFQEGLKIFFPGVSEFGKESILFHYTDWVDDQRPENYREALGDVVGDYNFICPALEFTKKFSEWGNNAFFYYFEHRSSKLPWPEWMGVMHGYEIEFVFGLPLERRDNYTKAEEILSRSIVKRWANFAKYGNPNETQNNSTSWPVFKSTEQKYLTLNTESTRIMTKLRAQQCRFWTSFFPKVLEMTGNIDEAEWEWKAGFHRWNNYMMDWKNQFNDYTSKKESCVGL
Sequence of Acetylcholinesterase (P22303 whole entry): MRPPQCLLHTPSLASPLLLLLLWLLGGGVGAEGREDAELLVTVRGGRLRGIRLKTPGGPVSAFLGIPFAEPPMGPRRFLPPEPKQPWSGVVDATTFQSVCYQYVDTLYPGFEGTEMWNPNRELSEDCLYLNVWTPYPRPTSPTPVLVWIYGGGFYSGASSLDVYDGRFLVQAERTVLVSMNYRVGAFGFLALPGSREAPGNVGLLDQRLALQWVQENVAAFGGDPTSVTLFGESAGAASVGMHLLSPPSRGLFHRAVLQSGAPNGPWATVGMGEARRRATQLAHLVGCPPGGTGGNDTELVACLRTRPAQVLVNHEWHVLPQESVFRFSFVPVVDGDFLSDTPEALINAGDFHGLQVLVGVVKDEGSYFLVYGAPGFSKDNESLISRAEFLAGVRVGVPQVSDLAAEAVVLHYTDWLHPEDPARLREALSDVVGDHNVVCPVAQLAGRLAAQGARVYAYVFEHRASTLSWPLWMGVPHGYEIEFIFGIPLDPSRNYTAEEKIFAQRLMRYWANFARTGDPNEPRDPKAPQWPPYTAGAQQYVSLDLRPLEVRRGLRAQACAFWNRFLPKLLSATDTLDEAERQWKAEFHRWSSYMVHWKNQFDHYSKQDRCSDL

## COc1cc(C(C)N(C)C)cc2oc(=O)c3ccccc3c12 (racemic)
Rattus norvegicus
  inhibition in vivo at 1 mg/kg: 71%
Homo sapiens [1]
  Ratio IC50: 7.5

## O=c1oc2cc(OCCN3CCN(Cc4ccccc4)CC3)ccc2c2c1CCCC2
Cholinesterase
  IC50: 32 µM
Acetylcholinesterase
  IC50: 1.3 µM
Homo sapiens [1]
  Ratio IC50: 24.6

## COc1cccc(CN2CCN(CCOc3ccc4c5c(c(=O)oc4c3)CCCC5)CC2)c1
Cholinesterase
  IC50: > 40 µM
Acetylcholinesterase
  IC50: 7.3 µM
Homo sapiens [1]
  Ratio IC50: > 5

## COc1cccc(CN(C)CCOc2ccc3c(c2)oc(=O)c2ccccc23)c1
Cholinesterase
  IC50: 33.2 µM
Acetylcholinesterase
  IC50: 18.4 µM
Homo sapiens [1]
  Ratio IC50: 1.8

## COc1cccc(CC2CCN(CCCOc3ccc4c(c3)oc(=O)c3ccccc34)CC2)c1
Cholinesterase
  IC50: > 40 µM
Acetylcholinesterase
  IC50: 18.5 µM
Homo sapiens [1]
  Ratio IC50: > 2

## COc1cccc(CN2CCN(CCOc3ccc4c(c3)oc(=O)c3ccccc34)CC2)c1
Cholinesterase
  IC50: > 40 µM
Acetylcholinesterase
  IC50: 11.4 µM
Homo sapiens [1]
  Ratio IC50: > 3

## CN(CCCOc1ccc2c3c(c(=O)oc2c1)CCCC3)Cc1ccccc1
Cholinesterase
  IC50: 15.9 µM
Acetylcholinesterase
  IC50: 2.1 µM
Homo sapiens [1]
  Ratio IC50: 7.6

## O=c1oc2cc(OCCCCN3CCC(Cc4ccccc4)CC3)ccc2c2ccccc12
Cholinesterase
  IC50: > 40 µM
Acetylcholinesterase
  IC50: 14.2 µM
Homo sapiens [1]
  Ratio IC50: > 2

## CC(c1ccc2c(c1)oc(=O)c1ccccc12)N(C)C (racemic)
Rattus norvegicus
  inhibition in vivo at 1 mg/kg: 70%
Homo sapiens [1]
  Ratio IC50: 1.6

## COc1cccc(CN2CCN(CCCCOc3ccc4c(c3)oc(=O)c3ccccc34)CC2)c1
Cholinesterase
  IC50: > 40 µM
Acetylcholinesterase
  IC50: 21.3 µM
Homo sapiens [1]
  Ratio IC50: > 1

## COc1cccc(CC2CCN(CCCCOc3ccc4c(c3)oc(=O)c3ccccc34)CC2)c1
Cholinesterase
  IC50: > 40 µM
Acetylcholinesterase
  IC50: 27.4 µM
Homo sapiens [1]
  Ratio IC50: > 1

## COc1cccc(CN2CCN(CCCOc3ccc4c5c(c(=O)oc4c3)CCCC5)CC2)c1
Cholinesterase
  IC50: 18.4 µM
Acetylcholinesterase
  IC50: 6.2 µM
Homo sapiens [1]
  Ratio IC50: 2.9

## O=c1oc2cc(OCCCCN3CCN(Cc4ccccc4)CC3)ccc2c2c1CCCC2
Cholinesterase
  IC50: 14.6 µM
Acetylcholinesterase
  IC50: 6.4 µM
Homo sapiens [1]
  Ratio IC50: 2.3

## CC(c1cc(O)cc2oc(=O)c3ccccc3c12)N(C)C (racemic)
Cholinesterase
  IC50: > 40 µM
Homo sapiens [1]
  Ratio IC50: > 1

## O=c1oc2cc(OCCCCN3CCC(Cc4ccccc4)CC3)ccc2c2c1CCCC2
Cholinesterase
  IC50: 20.1 µM
Acetylcholinesterase
  IC50: 9.2 µM
Homo sapiens [1]
  Ratio IC50: 2.2

## COc1cccc(CC2CCN(CCOc3ccc4c5c(c(=O)oc4c3)CCCC5)CC2)c1
Cholinesterase
  IC50: > 40 µM
Acetylcholinesterase
  IC50: 37.2 µM
Homo sapiens [1]
  Ratio IC50: > 1

## O=c1oc2cc(OCCCCN3CCN(Cc4ccccc4)CC3)ccc2c2ccccc12
Cholinesterase
  IC50: > 40 µM
Acetylcholinesterase
  IC50: 8.2 µM
Homo sapiens [1]
  Ratio IC50: > 4

## COc1cc2c(cc1OC)C(=O)C(CC1CCN(Cc3ccccc3)CC1)C2 (configuration not stated) [DONEPEZIL]
Rattus norvegicus
  inhibition in vivo at 1 mg/kg: 58%

## CCN(C)C(=O)Oc1cccc([C@H](C)N(C)C)c1 (racemic) [RIVASTIGMINE]
Rattus norvegicus
  inhibition in vivo at 1 mg/kg: 85%

## COc1cccc(CC2CCN(CCCOc3ccc4c5c(c(=O)oc4c3)CCCC5)CC2)c1
Cholinesterase
  IC50: > 40 µM
Acetylcholinesterase
  IC50: 4.9 µM
Homo sapiens [1]
  Ratio IC50: > 8

## COc1cc(C(C)N(C)C)c2c(c1)oc(=O)c1ccccc12 (racemic)
Homo sapiens [1]
  Ratio IC50: 1.6

## COc1cccc(CN2CCN(CCCOc3ccc4c(c3)oc(=O)c3ccccc34)CC2)c1
Cholinesterase
  IC50: > 40 µM
Acetylcholinesterase
  IC50: 18 µM
Homo sapiens [1]
  Ratio IC50: > 2

## COc1cccc(CN2CCN(CCCCOc3ccc4c5c(c(=O)oc4c3)CCCC5)CC2)c1
Cholinesterase
  IC50: 23.4 µM
Acetylcholinesterase
  IC50: 8.7 µM
Homo sapiens [1]
  Ratio IC50: 2.7

## C[C@@H](c1ccc2c(c1)oc(=O)c1ccccc12)N(C)C
Rattus norvegicus
  inhibition in vivo at 1 mg/kg: 71%
Homo sapiens [1]
  Ratio IC50: 2.1

## O=c1oc2cc(OCCN3CCC(Cc4ccccc4)CC3)ccc2c2ccccc12
Cholinesterase
  IC50: > 40 µM
Acetylcholinesterase
  IC50: 20 µM
Homo sapiens [1]
  Ratio IC50: > 2

## COc1cccc(CC2CCN(CCCCOc3ccc4c5c(c(=O)oc4c3)CCCC5)CC2)c1
Cholinesterase
  IC50: 27.8 µM
Acetylcholinesterase
  IC50: 13.7 µM
Homo sapiens [1]
  Ratio IC50: 2

## CN(CCOc1ccc2c3c(c(=O)oc2c1)CCCC3)Cc1ccccc1
Cholinesterase
  IC50: > 40 µM
Acetylcholinesterase
  IC50: 2.8 µM
Homo sapiens [1]
  Ratio IC50: > 14

## O=c1oc2cc(OCCCN3CCC(Cc4ccccc4)CC3)ccc2c2ccccc12
Cholinesterase
  IC50: 21.3 µM
Acetylcholinesterase
  IC50: 4.1 µM
Homo sapiens [1]
  Ratio IC50: 5.2

## CC(c1cc(O)c2c(c1)oc(=O)c1ccccc12)N(C)C (racemic)
Rattus norvegicus
  inhibition in vivo at 1 mg/kg: 49%
Homo sapiens [2]
  Ratio IC50: 4.5

## COc1cccc(CN(C)CCCOc2ccc3c4c(c(=O)oc3c2)CCCC4)c1
Cholinesterase
  IC50: > 40 µM
Acetylcholinesterase
  IC50: 2.7 µM
Homo sapiens [1]
  Ratio IC50: > 14

## CCN(C)C(=O)Oc1cc(C(C)N(C)C)c2c(c1)oc(=O)c1ccccc12 (racemic)
Acetylcholinesterase
  IC50: > 40 µM
Homo sapiens [2]
  Ratio IC50: > 4

## O=c1oc2cc(OCCCN3CCN(Cc4ccccc4)CC3)ccc2c2ccccc12
Cholinesterase
  IC50: 3.7 µM
Rattus norvegicus
  inhibition in vivo at 1 mg/kg: 85%
Acetylcholinesterase
  IC50: 0.8 µM
Homo sapiens [1]
  Ratio IC50: 4.6

## O=c1oc2cc(OCCCN3CCN(Cc4ccccc4)CC3)ccc2c2c1CCCC2
Cholinesterase
  IC50: 3.1 µM
Rattus norvegicus
  inhibition in vivo at 1 mg/kg: 58%
Acetylcholinesterase
  IC50: 0.9 µM
Homo sapiens [1]
  Ratio IC50: 3.4

## COc1cccc(CN(C)CCCOc2ccc3c(c2)oc(=O)c2ccccc23)c1
Cholinesterase
  IC50: 29.2 µM
Acetylcholinesterase
  IC50: 20.9 µM
Homo sapiens [1]
  Ratio IC50: 1.4

## COc1cccc(CC2CCN(CCOc3ccc4c(c3)oc(=O)c3ccccc34)CC2)c1
Cholinesterase
  IC50: > 40 µM
Acetylcholinesterase
  IC50: 29.3 µM
Homo sapiens [1]
  Ratio IC50: > 1

## O=c1oc2cc(OCCN3CCN(Cc4ccccc4)CC3)ccc2c2ccccc12
Cholinesterase
  IC50: 12.1 µM
Acetylcholinesterase
  IC50: 0.9 µM
Homo sapiens [1]
  Ratio IC50: 13.4

## O=c1oc2cc(OCCN3CCC(Cc4ccccc4)CC3)ccc2c2c1CCCC2
Cholinesterase
  IC50: > 40 µM
Acetylcholinesterase
  IC50: 8.1 µM
Homo sapiens [1]
  Ratio IC50: > 5

## CN(CCCCOc1ccc2c(c1)oc(=O)c1ccccc12)Cc1ccccc1
Cholinesterase
  IC50: 6.5 µM
Rattus norvegicus
  inhibition in vivo at 1 mg/kg: 62%
Acetylcholinesterase
  IC50: 1.1 µM
Homo sapiens [1]
  Ratio IC50: 5.9

## O=c1oc2cc(OCCCN3CCC(Cc4ccccc4)CC3)ccc2c2c1CCCC2
Cholinesterase
  IC50: > 40 µM
Acetylcholinesterase
  IC50: 4.3 µM
Homo sapiens [1]
  Ratio IC50: > 9

## CN(CCCOc1ccc2c(c1)oc(=O)c1ccccc12)Cc1ccccc1
Cholinesterase
  IC50: 14.9 µM
Acetylcholinesterase
  IC50: 8.5 µM
Homo sapiens [1]
  Ratio IC50: 1.7

## COc1cccc(CN(C)CCCCOc2ccc3c(c2)oc(=O)c2ccccc23)c1
Cholinesterase
  IC50: 17.6 µM
Acetylcholinesterase
  IC50: 8.3 µM
Homo sapiens [1]
  Ratio IC50: 2.1

## CN(CCCCOc1ccc2c3c(c(=O)oc2c1)CCCC3)Cc1ccccc1
Cholinesterase
  IC50: 18.9 µM
Rattus norvegicus
  inhibition in vivo at 1 mg/kg: 65%
Acetylcholinesterase
  IC50: 1 µM
Homo sapiens [1]
  Ratio IC50: 18.9

## COc1cccc(CN(C)CCCCOc2ccc3c4c(c(=O)oc3c2)CCCC4)c1
Cholinesterase
  IC50: > 40 µM
Acetylcholinesterase
  IC50: 1.7 µM
Homo sapiens [1]
  Ratio IC50: > 23

## COc1cccc(CN(C)CCOc2ccc3c4c(c(=O)oc3c2)CCCC4)c1
Cholinesterase
  IC50: > 40 µM
Acetylcholinesterase
  IC50: 6 µM
Homo sapiens [1]
  Ratio IC50: > 6

## CN(CCOc1ccc2c(c1)oc(=O)c1ccccc12)Cc1ccccc1
Cholinesterase
  IC50: 14.1 µM
Acetylcholinesterase
  IC50: 6.7 µM
Homo sapiens [1]
  Ratio IC50: 2.1

From ChEMBL document CHEMBL3351711, “Design, synthesis and biological evaluation of novel 6H-benzo[c]chromen-6-one, and 7,8,9,10-tetrahydro-benzo[c]chromen-6-one derivatives as potential cholinesterase inhibitors” (Bioorg Med Chem, 2014)
